High-throughput results deposited in PubChem BioAssay by Sanford-Burnham Center for Chemical Genomics.
This is a sample that favours compounds with a hit; in the whole collection about 1.8% have one here.
PPC-1+TRAIL kill: compounds killing PPC-1 cancer cells with TRAIL present (potentiator screen, no TRAIL-free arm). PPC-1 cells + TRAIL, ATPLite viability luminescence. cell killing (% activity), % at 4 µM or 5 µM. 220,000 tested, 0.41% active. AID 1443;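 active = cell killing above 50% in the first pass at 4 µM, then a duplicate retest at 5 µM averaging 50% or more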
FLuc stim CS: firefly luciferase counter-screen for stimulation assays | P08659 | ATPlite luciferase biochemical, luminescence, 10 min; 0 = ATP-free wells, 1 = DMSO control | activation factor at 10 µM | 200,000 tested, under 10 active | AID 1027;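 active = luciferase activation factor, scaled between plate controls, of at least 2 with compound at 10 µM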
Target sequence (P08659 whole entry, looked up): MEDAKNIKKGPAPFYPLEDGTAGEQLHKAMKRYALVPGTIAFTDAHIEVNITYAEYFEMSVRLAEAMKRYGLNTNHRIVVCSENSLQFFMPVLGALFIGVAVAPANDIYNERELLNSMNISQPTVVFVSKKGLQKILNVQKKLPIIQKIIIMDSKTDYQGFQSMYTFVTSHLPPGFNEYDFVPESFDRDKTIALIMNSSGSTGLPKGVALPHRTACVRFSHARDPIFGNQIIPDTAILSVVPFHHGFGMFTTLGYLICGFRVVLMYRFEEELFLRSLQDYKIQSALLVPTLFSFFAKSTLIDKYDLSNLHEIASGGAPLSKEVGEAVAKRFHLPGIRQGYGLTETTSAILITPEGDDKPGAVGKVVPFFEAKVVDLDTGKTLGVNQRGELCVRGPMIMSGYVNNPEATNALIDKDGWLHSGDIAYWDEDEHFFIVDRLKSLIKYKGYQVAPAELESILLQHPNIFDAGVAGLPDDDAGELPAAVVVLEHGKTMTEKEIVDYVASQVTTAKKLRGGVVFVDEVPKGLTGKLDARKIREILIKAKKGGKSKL
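test system = cell-free luciferase reagent | medium = PBS as buffer for the ATP substrate | dosing = test compounds dosed from 2 mM stocks in 100% DMSO | incubation = 10 min at ambient temperature | detection = luminescence measurement of luciferase light output | benchmarks = low control with PBS replacing ATP, high control enzyme plus ATP without compound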
beta cell repl: MIN6 beta-cell proliferation induction | MIN6 cells proliferation, ATPlite luminescence, 48 h; cells starved in 0.2% serum; 100% = growth in 10% serum | proliferation, % at 10 µM | 330,000 tested, 0.29% active | AID 2380;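 active = compounds whose signal lies at least 3.5 SD above the mean of all wells on their plate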
iPSC survival up: hiPSC single-cell survival enhancement | survival enhancement, % at 20 µM | AID 602274 | ATPlite luminescence; 100% = ROCK inhibitor wells, 0% = DMSO | 360,000 tested, 0.044% active; in the data active = survival enhancement above about 18%;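 also: cells exposed to compounds for 16 hours before the ATP read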
FLuc inh counter: inhibits firefly luciferase, flagging false hits in luciferase inhibition screens; ATPLite firefly luciferase biochemical luminescence, 10 min; inhibition, % at 10 µM; 200,000 tested, 1.5% active; AID 1006;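 active = inhibition above about 50% when tested at 10 µM, limit read from the data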
C8 TRAIL sens: caspase-8 TRAIL sensitization. AID 624354. inhibition (viability loss, TRAIL sensitization), % at 10 µM. 360,000 tested, 1% active. NB7+C8 cells + TRAIL, ATPlite viability luminescence;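 active = compounds causing at least 50% loss of cell viability in the single-dose screen, relative to plate controls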
Numbers stand for hits; – = inactive; · = not tested or not shown.

SMILES | PPC-1+TRAIL kill | FLuc stim CS | beta cell repl | iPSC survival up | FLuc inh counter | C8 TRAIL sens
CCOc1ccc(-c2ccc(SCc3ccccn3)nn2)cc1 | – | – | – | – | – | –
Cn1c(/C=N/O)nc2ccccc21 | – | · | – | – | · | –
COC(=O)Cc1[nH]n(-c2nc3ccccc3s2)c(=O)c1C(C)=O | – | – | – | – | – | –
Cn1c(N)c(C(=O)COC(=O)c2ccccc2C(=O)c2ccc(Cl)cc2)c(=O)n(C)c1=O | · | · | – | – | · | –
NC(=O)c1ccccc1N/C=C/C(=O)c1cccs1 | – | – | – | – | 84.7 | 58.1
O=C(NC(=S)NCc1ccc(-c2nc3ccccc3s2)cc1)c1ccco1 | – | – | – | – | – | –
O=Cc1ccc(O)c2ncccc12 | – | · | – | – | · | 56.5
COCc1c(C(=O)NCC(c2ccco2)N2CCCC2)oc2ccccc12 (centres undefined) | · | · | · | – | · | –
O=C(N/N=C/c1ccc[nH]1)c1ccc(Cl)cc1 | – | – | – | – | 57.2 | –
COc1ccc2[nH]c(C(=O)Nc3cccc(C)n3)cc2c1 | – | · | – | – | · | 55
COc1ccc(N2C(N)=NC(N)=NC23CCCC3)cc1 | – | – | – | – | – | –
CC(C)CCNC(=O)c1onc(CSc2ccc(F)cc2)c1C(=O)NCCC(C)C | · | · | – | 20.6 | · | –
Cc1ccc2nc(-c3ccc(NC(=O)COC(=O)c4ccc(Br)o4)cc3)sc2c1 | – | – | – | – | – | 74.8
Cc1nc(Nc2nc3ccccc3o2)nc(C)c1C | – | – | – | – | 51 | –
COc1cccc(NC(=O)c2ccccc2)c1 | · | · | – | – | · | –
O=C(N=Nc1c(O)[nH]c2ccccc12)c1ccco1 | – | – | – | – | 75.4 | –
O=C(OCc1cccc(C(F)(F)F)c1)c1cc(S(=O)(=O)N2CCOCC2)ccc1F | · | · | – | – | · | 72.3
O=C(O)CSc1nnc(CSc2nc3ccccc3s2)n1-c1ccccc1 | – | – | – | – | – | –
CC1=C(C(=O)Nc2ccc(CC(=O)NCc3ccc(OC(C)C)cc3)cc2)SCCO1 | · | · | – | – | · | 56
COC(=O)c1cccc(NS(=O)(=O)c2cccs2)c1C | – | – | · | – | – | –
O=C(COC(=O)c1ccc2ccccc2n1)c1ccccc1 | – | – | – | – | 60 | –
CC(C)CC(C(=O)NC1CCCC1)N(Cc1cccs1)C(=O)c1snc(C(N)=O)c1N (centres undefined) | – | – | – | – | – | –
CNc1nc(-c2ccccc2)[n+](-c2ccc(C)cc2)s1 | – | – | · | – | 88.8 | –
O=C(NNc1c2ccccc2nc2ccccc12)c1ccccc1O | – | – | – | – | – | –
COc1ccc(-c2cc3ccc(OCC(=O)NCC4CCC(C(=O)O)CC4)cc3oc2=O)cc1 (centres undefined) | · | · | – | – | · | 59
SMILES | PPC-1+TRAIL kill | FLuc stim CS | beta cell repl | iPSC survival up | FLuc inh counter | C8 TRAIL sens
CC(C)C(=O)Nc1nc2cc3c(cc2s1)OCO3 | – | – | – | – | – | –
COc1ccc(S(=O)(=O)N2CCCC2CNC(=O)c2cccc(OC)c2)cc1 (centres undefined) | · | · | – | – | · | –
CCS(=O)(=O)c1ncc(Cl)c(C(=O)Nc2ccc(S(=O)(=O)N3CCCC(C)C3)cc2)n1 (centres undefined) | · | · | – | 20 | · | 96
CCn1cnc2cc(NCc3nc4ccccc4n3C)ccc21 | – | – | – | – | 53 | –
COc1ccccc1CC(=O)Nc1ccc(-c2noc(COc3ccc(Br)cc3)n2)cc1 | – | – | – | – | – | –
CCN1CCN(c2sc(S(=O)(=O)CC)nc2S(=O)(=O)c2ccc(C)cc2)CC1 | · | · | · | – | · | –
Nc1ccc(-c2nc3ccccc3s2)cn1 | · | · | – | – | · | –
C#Cc1cccc(Nc2nc(NCc3ccccc3OC)nc3ccsc23)c1 | · | · | · | – | · | 46
O=C(CSc1nnc(NC(=O)c2ccco2)s1)NCc1ccc2c(c1)OCO2 | – | – | – | – | – | –
O=C(CC1SC(=O)N(Cc2cccc3ccccc23)C1=O)Nc1nccs1 (centres undefined) | – | – | – | – | – | 53
O=C(COc1ccc(Cl)cc1)Nc1cccc(-c2ccc(N3CCOCC3)nn2)c1 | · | · | – | – | · | 59
COc1cc(OC)c2c(=O)cc(-c3cccnc3)oc2c1 | – | · | · | – | · | –
O=c1oc2ccccc2cc1-c1nc2ccccc2o1 | – | – | – | – | – | –
COc1ccc(N/C=C/C(=O)c2ccccc2)cc1 | · | · | – | – | · | 71
COc1ccc(S(=O)(=O)NCC(c2cccnc2)N2CCN(Cc3ccccc3)CC2)cc1C (centres undefined) | · | · | – | – | · | –
Cc1cc(C)c(S(=O)(=O)NC2CC(C)(C)NC(C)(C)C2)cc1Br | · | · | – | – | · | –
COc1ccc2c(c1)C(=O)/C(=C/C=C/c1ccccc1)CC2 | – | – | – | – | – | –
COC(=O)C1=C(C)N(CCCC(=O)O)C(=O)NC1c1ccc([N+](=O)[O-])cc1 (centres undefined) | · | · | – | – | · | –
COc1ccc(NS(=O)(=O)c2cc3c4c(c2)CCN4C(=O)CC3)c(OC)c1 | · | · | – | – | · | –
CC(=O)Oc1ccc(Oc2ccc(-c3noc(C)n3)cc2)cc1 | – | – | – | – | – | –
C#CCSc1nnc(CSc2nc3ccccc3s2)n1-c1ccccc1 | – | – | – | – | – | 86
Cc1ccc(NC(=O)Nc2ccc3c(c2)nc(C)n3C)cc1C | – | – | – | · | – | ·
CC(=O)N1N=C(c2cccc(Br)c2)OC12CCCC2 | – | – | – | – | – | –
Clc1ccc(-c2nnc(-c3ccc(Br)o3)o2)c(Cl)c1 | – | – | – | – | – | –
CCC1CCCCN1CCCNC(=O)c1csc2c1CCCCC2 (centres undefined) | · | · | – | – | · | –
SMILES | PPC-1+TRAIL kill | FLuc stim CS | beta cell repl | iPSC survival up | FLuc inh counter | C8 TRAIL sens
C=CCNC(=S)N/N=C/c1ccc(C)cc1C | – | – | – | – | 62.9 | –
O=c1oc2ccccc2cc1-c1nc2c(s1)CCCC2 | – | – | – | – | 66.6 | 62.9
CCc1ccc2nc(N)sc2c1 | – | – | – | – | 56.3 | –
O=C(COc1ccc2ccccc2c1)NC1=NCCS1 | – | – | – | – | – | –
Cc1ccc(-c2csc(NC(=O)/C=C/c3ccco3)c2C(=O)O)cc1 | – | – | – | – | 64 | –
O=C(COC(=O)c1cccnc1Cl)c1ccc(Cl)cc1Cl | – | – | – | – | 78 | –
Cc1ccc(NC(=O)c2ccc(C)cc2)cc1 | · | · | – | – | · | 73
Cc1ccc(C)c(C(=O)CSc2nnnn2C(C)C)c1 | – | – | – | – | – | –
COc1cccc(/C=N\NC(=O)c2ccc(Cn3cc(Br)c([N+](=O)[O-])n3)o2)c1O | – | – | – | – | – | –
COc1ccc(NC(=O)c2cc3ccccc3o2)cc1 | – | – | – | – | 53 | –
